From publication PMC4969713 (Journal of Alzheimer's Disease, 2016)
Where “and” joins values, the source holds several entries; their conditions need not be identical. Equal values may be shown once. Entries after “also recorded” stand apart in the source; their conditions may differ. Where a name gives a salt, the structure may show the parent alone. Read-outs that look alike come from different tables or passages of the source.

Legend:
dopamine transporter = dopamine transporter (Homo sapiens, UniProt Q01959); assay: Target panel binding, dopamine transporter
Sequence of dopamine transporter (Q01959 whole entry): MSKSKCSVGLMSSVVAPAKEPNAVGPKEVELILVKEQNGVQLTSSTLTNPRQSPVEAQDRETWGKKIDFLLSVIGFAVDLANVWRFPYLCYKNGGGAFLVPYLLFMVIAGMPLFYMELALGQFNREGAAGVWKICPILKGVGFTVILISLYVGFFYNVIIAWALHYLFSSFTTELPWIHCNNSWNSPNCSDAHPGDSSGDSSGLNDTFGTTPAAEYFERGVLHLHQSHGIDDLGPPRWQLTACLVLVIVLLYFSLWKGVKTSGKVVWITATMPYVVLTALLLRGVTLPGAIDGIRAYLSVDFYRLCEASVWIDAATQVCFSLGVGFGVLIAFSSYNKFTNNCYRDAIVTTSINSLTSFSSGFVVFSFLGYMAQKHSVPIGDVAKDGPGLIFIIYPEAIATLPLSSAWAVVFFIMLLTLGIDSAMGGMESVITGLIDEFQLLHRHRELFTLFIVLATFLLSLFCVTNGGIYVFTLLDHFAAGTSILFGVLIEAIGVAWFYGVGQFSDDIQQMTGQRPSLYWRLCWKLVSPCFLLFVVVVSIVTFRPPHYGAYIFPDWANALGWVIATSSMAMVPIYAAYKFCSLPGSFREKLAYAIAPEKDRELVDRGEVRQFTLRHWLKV

5-HT2B receptor [1] = biological target: 5-HT2B receptor (Rattus norvegicus, UniProt P30994); assay: Rat stomach fundus contraction assay
Sequence of 5-HT2B receptor (Rattus norvegicus, UniProt P30994) (P30994 whole entry): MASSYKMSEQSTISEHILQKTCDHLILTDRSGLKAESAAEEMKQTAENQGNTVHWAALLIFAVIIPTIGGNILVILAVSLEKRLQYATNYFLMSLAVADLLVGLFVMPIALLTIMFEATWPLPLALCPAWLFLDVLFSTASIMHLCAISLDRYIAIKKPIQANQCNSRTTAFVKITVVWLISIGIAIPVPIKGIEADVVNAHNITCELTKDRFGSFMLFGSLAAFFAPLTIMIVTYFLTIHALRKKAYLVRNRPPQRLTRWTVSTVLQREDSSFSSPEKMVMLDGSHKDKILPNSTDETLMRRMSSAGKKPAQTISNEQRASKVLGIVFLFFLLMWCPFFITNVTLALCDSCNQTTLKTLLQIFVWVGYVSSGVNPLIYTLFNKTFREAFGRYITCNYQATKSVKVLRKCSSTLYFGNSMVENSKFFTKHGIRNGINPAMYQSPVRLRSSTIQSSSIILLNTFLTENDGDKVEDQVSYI

5-HT2C receptor [2] = biological target: T1, 5-HT2C receptor (Homo sapiens, UniProt P28335); assay: Radioligand binding competition, 5-HT2C; details: Ki
T1 sequence (P28335 33-458): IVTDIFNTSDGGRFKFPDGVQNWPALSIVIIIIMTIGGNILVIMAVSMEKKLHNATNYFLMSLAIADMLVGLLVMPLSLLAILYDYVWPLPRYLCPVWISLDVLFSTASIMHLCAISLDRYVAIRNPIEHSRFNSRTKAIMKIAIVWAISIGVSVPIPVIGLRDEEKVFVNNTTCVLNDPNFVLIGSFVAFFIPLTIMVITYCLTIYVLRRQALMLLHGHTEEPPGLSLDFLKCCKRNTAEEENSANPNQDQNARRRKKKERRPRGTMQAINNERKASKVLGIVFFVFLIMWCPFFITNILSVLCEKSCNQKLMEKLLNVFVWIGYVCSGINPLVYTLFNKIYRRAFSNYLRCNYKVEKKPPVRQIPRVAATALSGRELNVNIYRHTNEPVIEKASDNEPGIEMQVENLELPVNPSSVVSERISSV

5-HT7 receptor = 5-HT7 receptor (Homo sapiens, UniProt P34969); assay: Radioligand binding competition, 5-HT7
Sequence of 5-HT7 receptor (P34969 whole entry): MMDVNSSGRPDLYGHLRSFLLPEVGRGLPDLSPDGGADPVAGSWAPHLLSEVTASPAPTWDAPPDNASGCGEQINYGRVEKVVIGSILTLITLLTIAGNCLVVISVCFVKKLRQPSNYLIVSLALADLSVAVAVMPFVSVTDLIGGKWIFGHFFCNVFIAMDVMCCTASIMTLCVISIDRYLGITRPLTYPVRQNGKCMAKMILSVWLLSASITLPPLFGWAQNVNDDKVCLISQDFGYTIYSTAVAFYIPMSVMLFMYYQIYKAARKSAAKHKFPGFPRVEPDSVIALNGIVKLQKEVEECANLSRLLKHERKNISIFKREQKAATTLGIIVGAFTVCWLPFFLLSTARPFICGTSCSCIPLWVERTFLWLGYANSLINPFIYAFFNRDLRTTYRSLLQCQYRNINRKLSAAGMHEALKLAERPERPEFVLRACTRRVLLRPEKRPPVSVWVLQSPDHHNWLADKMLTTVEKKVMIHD

male SHK mice = assay: Apomorphine-induced disruption of pre-pulse inhibition; type: in vivo; details: IP
Procedure, shortened: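 Male SHK mice received apomorphine as the pro-psychotic agent to disrupt pre-pulse inhibition. Groups: untreated control, apomorphine alone, haloperidol 1 mg/kg as positive control, and test compound at several doses. Groups were compared with the apomorphine-only group by Student test.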

CYP2C8 = CYP2C8 (Homo sapiens, UniProt P10632); assay: Metabolism by recombinant CYP2C8; type: in vitro ADME
Sequence of CYP2C8 (P10632 whole entry): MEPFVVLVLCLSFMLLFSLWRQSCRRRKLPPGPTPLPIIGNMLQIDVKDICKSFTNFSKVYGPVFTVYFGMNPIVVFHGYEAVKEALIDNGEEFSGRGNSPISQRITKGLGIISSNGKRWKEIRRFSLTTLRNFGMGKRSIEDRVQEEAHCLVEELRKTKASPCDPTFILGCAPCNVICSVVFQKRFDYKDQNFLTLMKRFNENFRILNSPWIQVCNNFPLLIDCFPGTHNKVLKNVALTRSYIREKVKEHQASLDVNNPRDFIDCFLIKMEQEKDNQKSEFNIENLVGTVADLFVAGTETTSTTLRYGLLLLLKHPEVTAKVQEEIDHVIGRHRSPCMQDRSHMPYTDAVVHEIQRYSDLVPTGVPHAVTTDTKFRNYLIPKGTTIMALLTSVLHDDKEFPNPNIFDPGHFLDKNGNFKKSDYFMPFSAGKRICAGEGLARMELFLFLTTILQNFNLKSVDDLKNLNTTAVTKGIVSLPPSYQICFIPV

[3] = Pharmacokinetics in mice, IP; type: in vivo; details: mouse, blood
[4] = Dialysis of diluted rat plasma against rat brain homogenate; type: in vitro ADME; details: 1μM AVN-101 in 20% plasma vs brain homogenate
Procedure, shortened: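 A 48-well semi-permeable-membrane dialysis plate was used. Donor chamber held 20% rat plasma diluted in PBS with 1 μM test compound; acceptor chamber held rat brain homogenate. Both chambers were sampled at several time points, and samples were matrix-equilibrated by cross-adding the opposite matrix. Membrane-permeability controls used 20% plasma in both chambers or PBS in both chambers.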

5-HT2B receptor [5] = biological target: 5-HT2B receptor (Homo sapiens, UniProt P41595); assay: Intracellular Ca2+ mobilization in HEK 297 cells expressing 5-HT2B; type: cell-based
Sequence of 5-HT2B receptor (Homo sapiens, UniProt P41595) (P41595 whole entry): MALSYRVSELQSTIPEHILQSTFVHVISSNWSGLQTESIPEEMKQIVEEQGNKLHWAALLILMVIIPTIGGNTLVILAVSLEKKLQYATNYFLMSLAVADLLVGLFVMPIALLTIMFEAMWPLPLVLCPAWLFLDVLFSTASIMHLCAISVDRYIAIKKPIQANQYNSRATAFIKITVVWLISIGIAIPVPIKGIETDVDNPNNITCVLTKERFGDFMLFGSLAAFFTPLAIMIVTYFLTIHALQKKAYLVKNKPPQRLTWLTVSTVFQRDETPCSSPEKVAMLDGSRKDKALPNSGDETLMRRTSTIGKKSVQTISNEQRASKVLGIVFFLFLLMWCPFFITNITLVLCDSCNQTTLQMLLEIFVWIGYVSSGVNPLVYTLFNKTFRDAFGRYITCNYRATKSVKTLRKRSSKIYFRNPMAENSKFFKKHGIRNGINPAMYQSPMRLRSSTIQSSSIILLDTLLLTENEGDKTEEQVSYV

BALB/c mice = assay: Morris water maze, scopolamine-induced amnesia; type: in vivo; details: IP; AVN-101 0.2 mg/kg; Tacrine 3 mg/kg; donepezil 1 mg/kg; scopolamine 1.5 mg/kg
Procedure, shortened: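 Scopolamine-induced amnesia model in male BALB/c mice. Read-out was time spent in the quadrant where the escape platform had been during the two preceding training days, reported as mean ± SE.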

[6] = Brain/plasma/CSF distribution in Sprague Dawley rats; type: in vivo
Wistar rats = assay: 30 days toxicity, rats; type: in vivo; details: 0.5, 5 and 25 mg/kg PO daily
Procedure, shortened: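 Wistar rats were randomised to vehicle, 0.5, 5 or 25 mg/kg, with 10 males and 10 females per group. Read-outs were body weight, plasma biochemistry markers, and macro- and microscopic observations.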

5-HT2C receptor [7] = biological target: T1, 5-HT2C receptor; details: Table 2; cited from earlier work
Dopaminergic receptors = assay: Radioligand competition, dopaminergic receptors; type: binding; details: compared to the 5-HT7 receptor
laboratory rabbits = assay: 30 days toxicity, rabbits; type: in vivo; details: 4 mg/kg PO daily
histamine H3 receptor = histamine H3 receptor (Homo sapiens, UniProt Q9Y5N1); assay: Radioligand binding competition, histamine H3
Sequence of histamine H3 receptor (Q9Y5N1 whole entry, species assumed): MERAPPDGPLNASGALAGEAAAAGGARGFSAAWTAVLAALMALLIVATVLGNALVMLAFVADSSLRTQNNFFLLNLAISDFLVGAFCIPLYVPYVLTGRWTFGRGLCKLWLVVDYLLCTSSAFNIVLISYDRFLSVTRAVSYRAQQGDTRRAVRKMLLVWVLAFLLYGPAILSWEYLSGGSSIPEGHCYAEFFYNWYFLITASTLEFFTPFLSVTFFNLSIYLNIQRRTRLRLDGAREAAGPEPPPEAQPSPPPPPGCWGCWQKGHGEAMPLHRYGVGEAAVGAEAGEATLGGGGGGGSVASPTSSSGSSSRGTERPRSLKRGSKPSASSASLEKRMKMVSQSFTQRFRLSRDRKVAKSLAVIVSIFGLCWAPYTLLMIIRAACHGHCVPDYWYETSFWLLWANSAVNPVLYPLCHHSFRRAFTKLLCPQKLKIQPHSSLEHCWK

[8] = Sprague Dawley, rat, CSF, iv, 2 mg/kg
[9] = Sprague Dawley, rat, brain, iv, 2 mg/kg
[10] = Sprague Dawley, rat, plasma, iv, 2 mg/kg

With `Cc1ccc2c(c1)c1c(n2CCc2ccccc2)CCN(C)C1` [AVN-101, 2,8-dimethyl-5-penethyl-2,3,4,5-tetra-hydro-1h-pyrido[[4,3-B]]indole hydrochloride] as the compound, how does the binding (dopamine transporter) read?
The binding was “does not bind”.

What about the “blockade of α methyl-serotonin-induced fundus contraction” value (5-HT2B receptor [1]) of the same compound?
The value was “effectively blocking”.

And the “agonistic activity (fundus contraction)” value (5-HT2B receptor [1]; AVN-101 alone)?
The value was “lacked intrinsic agonistic activity”.

And the Ki (5-HT2C receptor [2])?
Its Ki is 1.2 to 2 nM.

And the IC50 (5-HT7 receptor)?
Its IC50 is 0.28 nM.

What about the “affinity higher than SB-742457” value (5-HT7 receptor) of the same compound?
The value was ~4 orders of magnitude.

What about the “optimal dose in restoration of PPI” value (male SHK mice) of the same compound?
Its value is 0.1 to 0.5 mg/kg.

What about the “effect on apomorphine-induced disruption of PPI” value (male SHK mice; apomorphine 20 mg/kg, Haloperidol 1 mg/kg) of the same compound?
Its value is “effective in reversing”.

And the remaining at 0.5 h, 2 µM (CYP2C8)?
The remaining at 0.5 h, 2 µM was 118%.

What about the Cmax ([3]; 0.05 mg/kg) of the same compound?
The Cmax was 1.9 ng/mL.

And the Tmax ([3]; 0.05 mg/kg)?
The Tmax was 5 min.

And the half-life ([3]; 0.05 mg/kg)?
The half-life was 10.5 min.

What about the AUC ([3]; 0.05 mg/kg, AUC0 - >t, IP 0.05 mg/kg) of the same compound?
The AUC was 0.487 ng·h/mL.

What about the AUC ([3]; 0.05 mg/kg, AUC0 - >∞, IP 0.05 mg/kg) of the same compound?
The AUC was 0.498 ng·h/mL.

What about the Cmax ([3]; 0.2 mg/kg) of the same compound?
Its Cmax is 5 ng/mL.

What about the Tmax ([3]; 0.2 mg/kg) of the same compound?
Its Tmax is 15 min.

What about the half-life ([3]; 0.2 mg/kg) of the same compound?
Its half-life is 58 min.

What about the AUC ([3]; 0.2 mg/kg, AUC0 - >t, IP 0.2 mg/kg) of the same compound?
Its AUC is 5.65 ng·h/mL.

What about the AUC ([3]; 0.2 mg/kg, AUC0 - >∞, IP 0.2 mg/kg) of the same compound?
Its AUC is 6.08 ng·h/mL.

What about the Cmax ([3]; 1 mg/kg) of the same compound?
Its Cmax is 23 ng/mL.

And the Tmax ([3]; 1 mg/kg)?
Its Tmax is 15 min.

What about the half-life ([3]; 1 mg/kg) of the same compound?
The half-life was 81 min.

What about the AUC ([3]; 1 mg/kg, AUC0 - >t, IP 1.0 mg/kg) of the same compound?
The AUC was 25.9 ng·h/mL.

And the AUC ([3]; 1 mg/kg, AUC0 - >∞, IP 1.0 mg/kg)?
Its AUC is 32 ng·h/mL.

And the half-life ([3]; 2 mg/kg)?
The half-life was 130 min.

And the Cmax ([3]; 5 mg/kg)?
The Cmax was 198 ng/mL.

What about the Tmax ([3]; 5 mg/kg) of the same compound?
Its Tmax is 5 min.

And the concentration at 5 min ([3]; 5 mg/kg)?
The concentration at 5 min was roughly 650 nM.

And the half-life ([3]; 5 mg/kg)?
The half-life was 136 min.

And the AUC ([3]; 5 mg/kg, AUC0 - >t, IP 5.0 mg/kg)?
Its AUC is 184 ng·h/mL.

And the AUC ([3]; 5 mg/kg, AUC0 - >∞, IP 5.0 mg/kg)?
The AUC was 274 ng·h/mL.

What about the “concentration in brain-containing chamber vs plasma chamber” value [4] of the same compound?
Its value is “never exceeds that of the plasma chamber”.

What about the “agonistic activity (intracellular free Ca2+)” value (5-HT2B receptor [5]; AVN-101 alone, 10μM) of the same compound?
The value was “lacked intrinsic agonistic activity”.

What about the “blockade of α methyl-serotonin-induced Ca2+ spike” value (5-HT2B receptor [5]; αMet5-HT 5μM, AVN-101 10μM) of the same compound?
Its value is “effectively blocking”.

What about the Blood plasma concentration (Dogs (beagles); 0.05 mg/kg IV infusion) of the same compound?
Its Blood plasma concentration is 140 nM and 140 ± 20 nM.

What about the “femoral SBP, down” value (Dogs (beagles); 0.5 mg/kg) of the same compound?
Its value is 13%.

And the Blood plasma concentration (Dogs (beagles); 0.5 mg/kg IV infusion)?
Its Blood plasma concentration is 990 nM and 990 ± 40 nM.

And the “femoral SBP, down” value (Dogs (beagles); 0.5 mg/kg, p < 0.05)?
The value was 17 mm Hg.

And the “femoral SBP, down” value (Dogs (beagles); 2 mg/kg)?
Its value is 16%.

What about the Blood plasma concentration (Dogs (beagles); 2 mg/kg IV infusion) of the same compound?
The Blood plasma concentration was 3280 nM and 3280 ± 300 nM.

And the “shortening of QT” value (Dogs (beagles); 2.0 mg/kg, at 30 min)?
Its value is 15%.

What about the “shortening of QTcV” value (Dogs (beagles); 2.0 mg/kg, at 30 min) of the same compound?
The value was 8%.

What about the “femoral SBP, down” value (Dogs (beagles); 2 mg/kg, p < 0.05) of the same compound?
The value was 21 mm Hg.

What about the “HR, up” value (Dogs (beagles); 10 mg/kg) of the same compound?
Its value is 164%.

And the “aortic DBP, down” value (Dogs (beagles); 10 mg/kg)?
Its value is 13%.

What about the “femoral BF, up” value (Dogs (beagles); 10 mg/kg) of the same compound?
Its value is 27%.

And the “femoral DBP, down” value (Dogs (beagles); 10 mg/kg)?
Its value is 17%.

What about the “femoral SBP, down” value (Dogs (beagles); 10 mg/kg) of the same compound?
The value was 11%.

What about the “left ventricular DBP, down” value (Dogs (beagles); 10 mg/kg) of the same compound?
The value was 40%.

And the “reduction in QT” value (Dogs (beagles); 10.0 mg/kg)?
Its value is 30%.

What about the “reduction in QTcV” value (Dogs (beagles); 10.0 mg/kg) of the same compound?
The value was 13%.

What about the Blood plasma concentration (Dogs (beagles); 10 mg/kg IV infusion) of the same compound?
The Blood plasma concentration was 11100 nM and 11100 ± 2150 nM.

What about the “HR, up” value (Dogs (beagles); 10 mg/kg, p < 0.001) of the same compound?
Its value is 118 bpm.

And the “aortic DBP, down” value (Dogs (beagles); 10 mg/kg, p < 0.05)?
Its value is 9 mmHg.

And the “femoral BF, up” value (Dogs (beagles); 10 mg/kg, p < 0.05)?
The value was 35 mL/min.

And the “femoral DBP, down” value (Dogs (beagles); 10 mg/kg, p < 0.05)?
The value was 12 mm Hg.

And the “left ventricular DBP, down” value (Dogs (beagles); 10 mg/kg, p < 0.05)?
Its value is 2 mmHg.

And the “femoral SBP, down” value (Dogs (beagles); 10 mg/kg, p > 0.05)?
The value was 15 mm Hg.

What about the “effect on scopolamine-induced amnesia (time in platform quadrant)” value (BALB/c mice) of the same compound?
The value was “effectively reversed”.

What about the “binding to blood cells” value ([6]; IV 2 mg/kg, 5 min after injection) of the same compound?
Its value is “low binding capacity”.

And the Vss_obs ([6]; Plasma, IV 2 mg/kg)?
The Vss_obs was 11.6136 L/kg.

What about the AUC(0-inf) [6, 8] of the same compound?
The AUC(0-inf) was 31.7 ng·h/mL.

And the AUC(0-t) [6, 8]?
The AUC(0-t) was 25.3 ng·h/mL.

What about the Cmax [6, 8] of the same compound?
Its Cmax is 11 ng/mL.

What about the half-life [6, 8] of the same compound?
Its half-life is 97.5 min.

And the k el [6, 8]?
The k el was 0.000118 s⁻¹.

And the AUC(0-inf) [6, 9]?
Its AUC(0-inf) is 8960 ng·h/mL.

What about the AUC(0-t) [6, 9] of the same compound?
Its AUC(0-t) is 8000 ng·h/mL.

And the Cmax [6, 9]?
The Cmax was 4660 ng/mL.

What about the Tmax [6, 9] of the same compound?
Its Tmax is 4.8 min.

And the half-life [6, 9]?
Its half-life is 75.7 min.

What about the k el [6, 9] of the same compound?
Its k el is 0.000153 s⁻¹.

What about the AUC(0-inf) [6, 10] of the same compound?
The AUC(0-inf) was 522 ng·h/mL.

And the AUC(0-t) [6, 10]?
The AUC(0-t) was 376 ng·h/mL.

And the C0 [6, 10]?
The C0 was 308 ng/mL.

What about the Cmax [6, 10] of the same compound?
The Cmax was 274 ng/mL.

What about the Tmax [6, 10] of the same compound?
Its Tmax is 4.98 min.

What about the Vd [6, 10] of the same compound?
The Vd was 13.2 L/kg.

And the clearance [6, 10]?
Its clearance is 63.9 mL/min/kg.

And the half-life [6, 10]?
Its half-life is 143 min.

What about the k el [6, 10] of the same compound?
Its k el is 8e-05 s⁻¹.

And the signs of toxicity (Wistar rats)?
Its signs of toxicity is “No signs of toxicity”.

What about the Ki (5-HT2C receptor [7]) of the same compound?
Its Ki is 1.17 nM.

What about the affinity (Dopaminergic receptors) of the same compound?
The affinity was “very low affinity”.

What about the “body weight, plasma biochemistry markers, macro- and microscopic observations” value (laboratory rabbits) of the same compound?
Its value is “No changes”.

And the “kidney finding, one of 3 males” value (laboratory rabbits)?
The value was “small infarctions in cortical substance of the kidneys”.

And the “ovary finding, one of 3 females” value (laboratory rabbits)?
The value was “ovary hypo function”.

And the binding (histamine H3 receptor)?
The binding was “totally inactive; also recorded: does not bind”.
